Test results reported in ChEMBL document CHEMBL1149634, “1-Acylthiosemicarbazides, 1,2,4-triazole-5(4H)-thiones, 1,3,4-thiadiazoles and hydrazones containing 5-methyl-2-benzoxazolinones: synthesis, analgesic-anti-inflammatory and antimicrobial activities” (2007).
≈ marks a conversion by molar mass, not a printed value.

What was measured:
Mus musculus [1] = assay: Analgesic activity in mouse assessed as inhibition of hind paw lick at 100 mg/kg, ip by hot plate test; type: functional; settings: route intraperitoneal
Mus musculus [2] = assay: Analgesic activity in mouse assessed as inhibition of acetic acid induced-abdominal writhing at 100 mg/kg, ip by Koster test; type: functional; settings: Abdomen, route intraperitoneal
Mus musculus [3] = assay: Antiinflammatory activity against carrageenan-induced hind paw oedema in mouse assessed as inhibition of swelling thickness at 100 mg/kg, po after 90 mins; type: functional; settings: 1.5 h
In short: (§1)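 Fasted mice (n = 5–6) were dosed orally with the sample in 0.5% CMC/water. One hour later, carrageenan (0.5 mg/25 µl in 154 mM saline) was injected subplantar into the right hind paw. The right-minus-left footpad thickness difference was measured with dial gauge callipers every 90 min over 6 h. Inhibition % is calculated versus vehicle control; mean ± SEM, Student's t test.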

Mus musculus [4] = assay: Antiinflammatory activity against carrageenan-induced hind paw oedema in mouse assessed as swelling thickness at 50 mg/kg, po after 90 mins; type: functional; in short: as §1
Mus musculus [5] = assay: Antiinflammatory activity against carrageenan-induced hind paw oedema in mouse assessed as inhibition of swelling thickness at 200 mg/kg, po after 90 mins; type: functional; settings: 1.5 h; in short: as §1
Mus musculus [6] = assay: Antiinflammatory activity against carrageenan-induced hind paw oedema in mouse assessed as inhibition of swelling thickness at 100 mg/kg, po after 180 mins; type: functional; settings: 3 h; in short: as §1
Mus musculus [7] = assay: Antiinflammatory activity against carrageenan-induced hind paw oedema in mouse assessed as swelling thickness at 50 mg/kg, po after 180 mins; type: functional; in short: as §1
Mus musculus [8] = assay: Antiinflammatory activity against carrageenan-induced hind paw oedema in mouse assessed as inhibition of swelling thickness at 200 mg/kg, po after 180 mins; type: functional; settings: 3 h; in short: as §1
Mus musculus [9] = assay: Antiinflammatory activity against carrageenan-induced hind paw oedema in mouse assessed as swelling thickness at 50 mg/kg, po after 270 mins; type: functional; in short: as §1
Mus musculus [10] = assay: Antiinflammatory activity against carrageenan-induced hind paw oedema in mouse assessed as inhibition of swelling thickness at 100 mg/kg, po after 360 mins; type: functional; settings: 6 h; in short: as §1
Mus musculus [11] = assay: Antiinflammatory activity against carrageenan-induced hind paw oedema in mouse assessed as swelling thickness at 50 mg/kg, po after 360 mins; type: functional; in short: as §1
Staphylococcus aureus = assay: Antibacterial activity against Staphylococcus aureus ATCC 29213 after 24 hrs by broth microdilution test; type: functional; settings: ATCC 29213, 24 h
In short: (§2)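 NCCLS broth microdilution in Mueller-Hinton broth with an inoculum of 5 × 10^5 cfu/mL. Compounds were dissolved in DMSO, diluted in sterile water, and tested as twofold dilutions from 512 to 0.5 µg/mL. Plates were incubated at 35 °C for 24 h. MIC is the lowest concentration preventing visible growth.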

Enterococcus faecalis = assay: Antibacterial activity against Enterococcus faecalis ATCC 29212 after 24 hrs by broth microdilution test; type: functional; settings: ATCC 29212, 24 h; in short: as §2
Escherichia coli = assay: Antibacterial activity against Escherichia coli ATCC 25922 after 24 hrs by broth microdilution test; type: functional; settings: ATCC 25922, 24 h; in short: as §2
Pseudomonas aeruginosa = assay: Antibacterial activity against Pseudomonas aeruginosa ATCC 27853 after 24 hrs by broth microdilution test; type: functional; settings: ATCC 27853, 24 h; in short: as §2
Candida albicans = assay: Antifungal activity against Candida albicans ATCC 90028 after 48 hrs by broth microdilution test; type: functional; settings: ATCC 90028, 48 h
In short: (§3)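 Yeasts tested by NCCLS M27-A broth microdilution in RPMI 1640 (with L-glutamine, without sodium bicarbonate) with an inoculum of 0.5–2.5 × 10^3 cfu/mL. Compounds were prepared from DMSO solution diluted in water as twofold dilutions from 512 to 0.5 µg/mL. Plates were incubated at 35 °C for 48 h. MIC is the lowest concentration giving no visible growth.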

Pichia kudriavzevii = assay: Antifungal activity against Candida krusei ATCC 6258 after 48 hrs by broth microdilution test; type: functional; settings: ATCC 6258, 48 h; in short: as §3
Candida parapsilosis = assay: Antifungal activity against Candida parapsilosis ATCC 22019 after 48 hrs by broth microdilution test; type: functional; settings: Lodderomyces parapsilosis, ATCC 22019, 48 h; in short: as §3
Mus musculus [12] = assay: Antiinflammatory activity against carrageenan-induced hind paw oedema in mouse assessed as swelling thickness at 100 mg/kg, po after 270 mins; type: functional; in short: as §1
Mus musculus [13] = assay: Antiinflammatory activity against carrageenan-induced hind paw oedema in mouse assessed as swelling thickness at 200 mg/kg, po after 270 mins; type: functional; in short: as §1
Mus musculus [14] = assay: Antiinflammatory activity against carrageenan-induced hind paw oedema in mouse assessed as swelling thickness at 200 mg/kg, po after 360 mins; type: functional; in short: as §1
Mus musculus [15] = assay: Antiinflammatory activity against carrageenan-induced hind paw oedema in mouse assessed as inhibition of swelling thickness at 200 mg/kg, po after 270 mins; type: functional; settings: 4.5 h; in short: as §1
Mus musculus [16] = assay: Toxicity in mouse assessed as ulceration effect at 200 mg/kg; type: functional, organism-based; set-up: dose 200 mg/kg
In short: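 Mice given 200 mg/kg orally in the carrageenan oedema study were killed under deep ether anaesthesia 6 h after treatment. Stomachs were opened along the greater curvature and examined under a dissecting microscope for lesions or bleeding. Result is expressed as the ratio of ulcerated animals per group.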

Mus musculus [17] = assay: Antiinflammatory activity against carrageenan-induced hind paw oedema in mouse assessed as inhibition of swelling thickness at 50 mg/kg, po after 90 mins; type: functional; settings: 1.5 h; in short: as §1
Mus musculus [18] = assay: Antiinflammatory activity against carrageenan-induced hind paw oedema in mouse assessed as swelling thickness at 100 mg/kg, po after 180 mins; type: functional; in short: as §1
Mus musculus [19] = assay: Antiinflammatory activity against carrageenan-induced hind paw oedema in mouse assessed as inhibition of swelling thickness at 200 mg/kg, po after 360 mins; type: functional; settings: 6 h; in short: as §1
Mus musculus [20] = assay: Antiinflammatory activity against carrageenan-induced hind paw oedema in mouse assessed as swelling thickness at 100 mg/kg, po after 360 mins; type: functional; in short: as §1

Structure (SMILES) | inhibition in vivo at 100 mg/kg (Mus musculus [1]) [%] | inhibition in vivo at 100 mg/kg (Mus musculus [2]) [%] | inhibition in vivo at 100 mg/kg (Mus musculus [3]) [%] | inhibition in vivo at 200 mg/kg (Mus musculus [5]) [%] | Activity (Mus musculus [7]) [%] | inhibition in vivo at 200 mg/kg (Mus musculus [8]) [%] | Activity (Mus musculus [9]) [%] | inhibition in vivo at 100 mg/kg (Mus musculus [10]) [%] | Activity (Mus musculus [11]) [%] | MIC (Staphylococcus aureus) [µg/mL] | MIC (Enterococcus faecalis) [µg/mL] | MIC (Escherichia coli) [µg/mL] | MIC (Pseudomonas aeruginosa) [µg/mL] | MIC (Candida albicans) [µg/mL] | MIC (Pichia kudriavzevii) [µg/mL] | MIC (Candida parapsilosis) [µg/mL] | Activity (Mus musculus [12]) [%] | Activity (Mus musculus [14]) [%] | inhibition in vivo at 200 mg/kg (Mus musculus [15]) [%] | Activity (Mus musculus [16]) | other results
Cc1ccc(/C=N/NC(=O)Cn2c(=O)oc3ccc(C)cc32)cc1 | 52.9 | 77.8 | 69.7 | 17.1 | 86.8 | 33.3 | 103.8 | 12.6 | 98 | 512 (≈ 1580 µM) | 256 (≈ 792 µM) | 128 (≈ 396 µM) | 256 (≈ 792 µM) | 128 (≈ 396 µM) | 128 (≈ 396 µM) | 128 (≈ 396 µM) | 92 | 83.6 | – | – | Activity (Mus musculus [4]): 73.8%; inhibition in vivo at 100 mg/kg (Mus musculus [6]): 9.4%; Activity (Mus musculus [13]): 89.1%
Cc1ccc2oc(=O)n(CC(=O)N/N=C/c3ccc(Br)cc3)c2c1 | 20.3 | 72.6 | 44.4 | – | 94.6 | 46.9 | 95.9 | 19.1 | 83 | > 512 | > 512 | > 512 | > 512 | 64 (≈ 165 µM) | 256 (≈ 659 µM) | 128 (≈ 330 µM) | 92 | 84.4 | 11.1 | Toxic | inhibition in vivo at 100 mg/kg (Mus musculus [6]): 43.7%; inhibition in vivo at 50 mg/kg (Mus musculus [17]): 1.9%
CCn1c(Cn2c(=O)oc3ccc(C)cc32)n[nH]c1=S | 36.2 | 43.5 | 57.1 | 56.5 | 91.1 | 31.8 | 147.3 | – | 146.7 | 512 (≈ 1760 µM) | 512 (≈ 1760 µM) | 512 (≈ 1760 µM) | 256 (≈ 882 µM) | 512 (≈ 1760 µM) | 256 (≈ 882 µM) | 256 (≈ 882 µM) | 117.6 | – | 25.9 | Not toxic | Activity (Mus musculus [18]): 95.9%; Activity (Mus musculus [4]): 82.9%; inhibition in vivo at 200 mg/kg (Mus musculus [19]): 19.7%; Activity (Mus musculus [20]): 87.1%
COc1ccc(/C=N/NC(=O)Cn2c(=O)oc3ccc(C)cc32)cc1 | 27.5 | 65.7 | 82.4 | 87.9 | 82.3 | 65.2 | 108.8 | 17.5 | 87.2 | 256 (≈ 754 µM) | 128 (≈ 377 µM) | 512 (≈ 1510 µM) | 256 (≈ 754 µM) | 128 (≈ 377 µM) | 128 (≈ 377 µM) | 512 (≈ 1510 µM) | 95.4 | 86.2 | 38.3 | Toxic | Activity (Mus musculus [18]): 100.8%; inhibition in vivo at 50 mg/kg (Mus musculus [17]): 19.5%
